Measured values: ChEMBL document CHEMBL4765234 (J Med Chem, 2016)
Active and inactive are the calls of the source. No cut-off for these calls is given here.

Experiments:
[1] = target: T1, Free fatty acid receptor 1 (Homo sapiens, UniProt O14842); test: Agonist activity at human recombinant full length GPR40 overexpressed in human HEK293 cells assessed as increase in intracellular calcium level measured over 3 mins by calcium 4 dye based FLIPR assay relative to 100 uM linoleic acid; format: functional, cell-based; conditions: filed as agonist
T1 sequence (O14842 whole entry): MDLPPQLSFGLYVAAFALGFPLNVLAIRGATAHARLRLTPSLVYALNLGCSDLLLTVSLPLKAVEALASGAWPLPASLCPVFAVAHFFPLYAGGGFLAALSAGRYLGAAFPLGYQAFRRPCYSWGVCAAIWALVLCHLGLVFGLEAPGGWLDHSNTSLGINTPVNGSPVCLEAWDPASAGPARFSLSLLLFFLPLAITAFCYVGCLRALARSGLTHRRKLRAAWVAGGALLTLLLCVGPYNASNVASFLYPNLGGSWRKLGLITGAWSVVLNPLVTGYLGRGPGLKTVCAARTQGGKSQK
In short: (§1)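 HEK293 cells overexpressing hGPR40 (25K/well) were cultured overnight in DMEM/F12 with 0.2% FBS and geneticin. Compound was tested at 40 μM–0.1 nM final (20-point, 1% DMSO), and FLIPR fluorescence was read over 3 min.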

[2] = target: T2, Peroxisome proliferator-activated receptor gamma (Homo sapiens) (UniProt P37231); test: Displacement of [3H]-[…] from PPARgamma (unknown origin) expressed in baculovirus infected Sf9 insect cells upto 30 uM measured after 10 hrs by microbeta scintillation counting analysis; conditions: dose microM <=30, time 10.0 hrs
T2 sequence (whole entry): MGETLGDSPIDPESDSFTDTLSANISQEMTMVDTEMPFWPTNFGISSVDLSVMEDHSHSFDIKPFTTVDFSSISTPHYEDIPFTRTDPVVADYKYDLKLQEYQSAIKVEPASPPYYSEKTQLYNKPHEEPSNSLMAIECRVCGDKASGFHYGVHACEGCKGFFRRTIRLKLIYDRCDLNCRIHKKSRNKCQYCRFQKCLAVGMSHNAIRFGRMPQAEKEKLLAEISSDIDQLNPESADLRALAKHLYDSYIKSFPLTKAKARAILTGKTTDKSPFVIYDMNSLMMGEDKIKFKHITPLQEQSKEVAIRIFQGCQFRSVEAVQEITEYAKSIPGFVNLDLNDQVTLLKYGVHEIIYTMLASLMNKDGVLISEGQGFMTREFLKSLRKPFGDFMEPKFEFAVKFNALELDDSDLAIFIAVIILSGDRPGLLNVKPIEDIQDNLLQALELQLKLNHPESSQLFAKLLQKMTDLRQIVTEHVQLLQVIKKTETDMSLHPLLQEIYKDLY
In short: (§2)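 Scintillation proximity assay. Sf9 lysates with baculovirus-expressed PPARα (0.3 μg), PPARδ (0.5 μg) or PPARγ (1.25 μg), each with RXRα, were bound via biotinylated DR2 oligo (0.126 nM) to streptavidin yttrium silicate beads. Buffer was HEPES pH 7.8 with KCl, MgCl2, DTT, CHAPS, 14% glycerol and salmon sperm DNA. A 3H reference agonist ligand was used, with 11 compound concentrations, for 10 h. Nonspecific binding was defined with 10000 nM unlabeled reference. Ki was derived from IC50.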

[3] = target: T1, Free fatty acid receptor 1; test: Agonist activity at human recombinant full-length Prolink-tagged GPR40 fused with EA-tagged beta-arrestin expressed in human HEK293 cells assessed as induction of beta-arrestin recruitment measured after 90 mins by beta-galactosidase based PathHunter assay; format: cell-based
In short: (§3)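 PathHunter β-gal complementation. Cells were incubated overnight at 5000/well in medium with 1% heat-inactivated FBS. Compound was added as a 20-point 2-fold series from a top final of 100 μM (1% DMSO) for 90 min at 37 °C, followed by detection reagents and chemiluminescence read after 1 h at rt.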

[4] = target: Free fatty acid receptor 1 (Mus musculus, UniProt Q76JU9); test: Agonist activity at Prolink-tagged mouse GPR40 fused with EA-tagged beta-arrestin expressed in human U2OS cells assessed as induction of beta-arrestin recruitment measured after 90 mins by beta-galactosidase based PathHunter assay; format: cell-based; in short: as §3
Free fatty acid receptor 1 (Mus musculus, UniProt Q76JU9), sequence (Q76JU9 whole entry, the tested form may be a part): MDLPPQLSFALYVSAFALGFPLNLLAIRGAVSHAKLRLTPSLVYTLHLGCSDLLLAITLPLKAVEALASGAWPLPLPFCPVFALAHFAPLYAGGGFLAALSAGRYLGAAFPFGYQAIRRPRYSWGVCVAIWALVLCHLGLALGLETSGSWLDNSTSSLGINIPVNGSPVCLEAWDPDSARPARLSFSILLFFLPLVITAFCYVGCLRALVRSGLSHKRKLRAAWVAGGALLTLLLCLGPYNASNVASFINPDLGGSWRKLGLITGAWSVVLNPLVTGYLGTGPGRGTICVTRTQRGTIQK

[5] = target: T3, Peroxisome proliferator-activated receptor delta (Homo sapiens) (UniProt Q03181); test: Displacement of [3H]-[…] from PPARdelta (unknown origin) expressed in baculovirus infected Sf9 insect cells upto 30 uM measured after 10 hrs by microbeta scintillation counting analysis; conditions: dose microM <=30, time 10.0 hrs; in short: as §2
T3 sequence (whole entry): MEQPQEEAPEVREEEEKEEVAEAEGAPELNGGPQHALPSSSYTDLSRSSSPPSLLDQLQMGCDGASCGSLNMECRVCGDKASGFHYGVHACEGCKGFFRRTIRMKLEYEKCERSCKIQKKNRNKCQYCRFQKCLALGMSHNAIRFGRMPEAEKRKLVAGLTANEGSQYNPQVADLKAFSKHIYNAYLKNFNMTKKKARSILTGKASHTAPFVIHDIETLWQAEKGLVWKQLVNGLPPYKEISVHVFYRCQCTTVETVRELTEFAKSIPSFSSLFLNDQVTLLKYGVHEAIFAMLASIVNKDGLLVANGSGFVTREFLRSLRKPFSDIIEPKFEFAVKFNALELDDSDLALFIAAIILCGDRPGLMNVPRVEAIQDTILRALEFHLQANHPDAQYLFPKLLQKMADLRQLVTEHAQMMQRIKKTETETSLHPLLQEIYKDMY

[6] = target: T1, Free fatty acid receptor 1; test: Displacement of [3H]-TAK-875 from human recombinant full-length GPR40 expressed in human HEK293 cell membrane incubated for 2 hrs by solid scintillation counting method; format: cell membranes
[7] = target: T1, Free fatty acid receptor 1; test: Agonist activity at human recombinant full-length Prolink-tagged GPR40 fused with EA-tagged beta-arrestin expressed in human HEK293 cells assessed as induction of beta-arrestin recruitment measured after 90 mins by beta-galactosidase based PathHunter assay relative to control; format: cell-based; conditions: filed as agonist; in short: as §3
[8] = target: Free fatty acid receptor 1 (Rattus norvegicus, UniProt Q8K3T4); test: Agonist activity at Prolink-tagged rat GPR40 fused with EA-tagged beta-arrestin expressed in human U2OS cells assessed as induction of beta-arrestin recruitment measured after 90 mins by beta-galactosidase based PathHunter assay; format: cell-based; in short: as §3
Free fatty acid receptor 1 (Rattus norvegicus, UniProt Q8K3T4), sequence (Q8K3T4 whole entry, the tested form may be a part): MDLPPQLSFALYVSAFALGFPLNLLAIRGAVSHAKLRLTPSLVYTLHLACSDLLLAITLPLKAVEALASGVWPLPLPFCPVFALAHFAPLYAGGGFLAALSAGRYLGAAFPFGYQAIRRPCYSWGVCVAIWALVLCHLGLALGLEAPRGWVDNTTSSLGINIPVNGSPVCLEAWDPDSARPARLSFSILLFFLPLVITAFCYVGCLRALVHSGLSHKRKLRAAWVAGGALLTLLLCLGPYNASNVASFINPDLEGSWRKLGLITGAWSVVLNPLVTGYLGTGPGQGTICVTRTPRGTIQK

[9] = target: T1, Free fatty acid receptor 1; test: Agonist activity at human recombinant full length GPR40 overexpressed in human HEK293 cells assessed as increase in intracellular calcium level measured over 3 mins by calcium 4 dye based FLIPR assay; format: functional, cell-based; in short: as §1
[10] = target: T1, Free fatty acid receptor 1; test: Agonist activity at human recombinant full length GPR40 overexpressed in human HEK293 cells assessed as increase in inositol phosphate accumulation in presence of terbium cryptate-labeled anti IP1/d2-labelled IP1 measured after 120 mins by HTRF assay relative to AMG837; format: functional, cell-based; conditions: filed as agonist
In short: (§4)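 HEK293 hGPR40 cells (20K/well) were cultured overnight, washed, and held in IP1 stimulation buffer. IP-1 was measured by competitive HTRF immunoassay with terbium cryptate anti-IP1 mAb and d2-labelled IP1.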

[11] = target: T1, Free fatty acid receptor 1; test: Agonist activity at human recombinant full length GPR40 overexpressed in human HEK293 cells assessed as increase in inositol phosphate accumulation in presence of terbium cryptate-labeled anti IP1/d2-labelled IP1 measured after 120 mins by HTRF assay; format: functional, cell-based; in short: as §4
[12] = target: Free fatty acid receptor 1 (Mus musculus) (UniProt Q76JU9); test: Agonist activity at Prolink-tagged mouse GPR40 fused with EA-tagged beta-arrestin expressed in human U2OS cells assessed as induction of beta-arrestin recruitment measured after 90 mins by beta-galactosidase based PathHunter assay relative to control; format: cell-based; conditions: filed as agonist; in short: as §3
Free fatty acid receptor 1 (Mus musculus), sequence (Q76JU9 whole entry, the tested form may be a part): as the sequence (Q76JU9 whole entry, the tested form may be a part) above

[13] = Protein binding in plasma (unknown origin) by equilibrium dialysis method; format: ADME, cell-free; conditions: human, read-out: PPB
In short: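 Plasma protein binding measured by equilibrium dialysis.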

[14] = target: T4, Peroxisome proliferator-activated receptor alpha (Homo sapiens) (UniProt Q07869); test: Displacement of [3H]-[…] from PPARalpha (unknown origin) expressed in baculovirus infected Sf9 insect cells upto 30 uM measured after 10 hrs by microbeta scintillation counting analysis; conditions: dose microM <=30, time 10.0 hrs; in short: as §2
T4 sequence (whole entry): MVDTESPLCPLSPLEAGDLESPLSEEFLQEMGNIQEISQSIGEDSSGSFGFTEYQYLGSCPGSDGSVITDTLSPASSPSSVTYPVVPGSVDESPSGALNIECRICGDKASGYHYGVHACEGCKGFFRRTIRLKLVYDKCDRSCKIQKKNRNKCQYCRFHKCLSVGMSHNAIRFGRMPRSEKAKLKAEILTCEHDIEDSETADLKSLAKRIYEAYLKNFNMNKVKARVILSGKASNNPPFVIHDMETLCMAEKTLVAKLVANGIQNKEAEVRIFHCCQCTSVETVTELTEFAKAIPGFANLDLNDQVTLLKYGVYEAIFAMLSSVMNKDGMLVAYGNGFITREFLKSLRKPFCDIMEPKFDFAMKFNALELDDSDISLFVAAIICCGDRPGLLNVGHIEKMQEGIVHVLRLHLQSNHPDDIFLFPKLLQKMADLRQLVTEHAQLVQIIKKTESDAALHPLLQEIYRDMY

[15] = target: Free fatty acid receptor 1 (Rattus norvegicus) (UniProt Q8K3T4); test: Agonist activity at Prolink-tagged rat GPR40 fused with EA-tagged beta-arrestin expressed in human U2OS cells assessed as induction of beta-arrestin recruitment measured after 90 mins by beta-galactosidase based PathHunter assay relative to control; format: cell-based; conditions: filed as agonist; in short: as §3
Free fatty acid receptor 1 (Rattus norvegicus), sequence (Q8K3T4 whole entry, the tested form may be a part): as the sequence (Q8K3T4 whole entry, the tested form may be a part) above

Row | SMILES | Emax [1] | Activity [2] | EC50 [3] | EC50 [4] | Activity [5] | Ki [6] | Emax [7] | EC50 [8] | EC50 [9] | Emax [10] | EC50 [11] | Emax [12] | fraction unbound [13] | Activity [14] | Emax [15]
1 | CC#C[C@H](CC(=O)O)c1ccc(OCc2ccc(CN3CCC4(C=Cc5ccccc54)CC3)cc2)cc1 | 46% | inactive | 540 nM | 60 nM | inactive | 310 nM | 95% | 120 nM | 2800 nM | 166% | 360 nM | 100% | < 0.01 | inactive | 101%
2 | CC#C[C@@H](CC(=O)O)c1ccc(OCc2ccc(CN3CCC4(CC3)CN(C)c3ccc(OC)cc34)cc2)cc1 | 49% | inactive | 100 nM | 11 nM | inactive | 29 nM | 129% | 18 nM | 130 nM | 311% | 23 nM | 144% | < 0.01 | inactive | 145%
3 | CC#C[C@H](CC(=O)O)c1ccc(OCc2ccc(CN3CCC4(C=Cc5ccccc54)CC3)cc2)cc1F | 61% | inactive | 680 nM | 120 nM | inactive | 410 nM | 102% | 420 nM | 440 nM | 160% | 190 nM | 113% | < 0.01 | inactive | 112%
4 | CC#C[C@@H](CC(=O)O)c1ccc(OCc2ccc(CN3CCC4(C=Cc5ccccc54)CC3)c(C)c2)cc1 | 47% | inactive | 1.7 nM | 0.42 nM | inactive | 1.3 nM | 150% | 0.54 nM | 23 nM | 206% | 4.2 nM | 147% | < 0.01 | inactive | 146%
5 | CC#C[C@@H](CC(=O)O)c1ccc(OCc2ccc(CN3CCC4(C=Cc5ccccc54)CC3)o2)cc1 | 59% | inactive | 62 nM | 2.1 nM | inactive | 20 nM | 121% | 4.2 nM | 1.6 nM | 127% | 22 nM | 121% | < 0.01 | inactive | 117%
6 | CC#C[C@@H](CC(=O)O)c1ccc(OCc2ccc(CN3CCC4(C=Cc5ccccc54)CC3)cc2)cc1F | 60% | inactive | 36 nM | 5.6 nM | inactive | 13 nM | 118% | 16 nM | 18 nM | 156% | 14 nM | 120% | < 0.01 | inactive | 115%
7 | CC#C[C@@H](CC(=O)O)c1ccc(OCc2ccc(CN3CCC4(CC3)CC(=O)c3ccccc3O4)cc2)cc1 | 56% | inactive | 26 nM | 2.1 nM | inactive | 16 nM | 147% | 4.5 nM | 65 nM | 228% | 8.3 nM | 141% | < 0.01 | inactive | 159%
